Activity and IC50 data for six compounds are collected here from ChEMBL document CHEMBL1212891, “Effect of [6]-shogaol on cytosolic Ca2+ levels and proliferation in human oral cancer cells (OC2)” (J Nat Prod, 2010).

Molecules are shown by their SMILES. Active and inactive are the calls of the source. The rule behind the calls is not given here.

Experiment [1] relates to OC2. Nature of the experiment: Activation of phospholipase A2/C in human OC2 cells assessed as increase in intracellular calcium level at 1 uM. In kind it is cell-based. In a few lines: (§1)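 OC2 cells trypsinized (10^6/mL), recovered 1 h in culture medium, loaded with 2 µM fura-2/AM for 30 min at 25 °C, washed and resuspended in Ca2+-containing buffer pH 7.4 (NaCl 140, KCl 5, MgCl2 1, CaCl2 2, HEPES 5, glucose 5 mM). 0.5 million cells/mL stirred at 25 °C. Ratio of 340/380 nm excitation read at 510 nm emission every 1 s. Calibrated with Triton X-100 and EGTA, Kd 155 nM.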

The nature of experiment [2]: (§2) Cytotoxicity in human OC2 cells assessed as decrease in cell viability after 24 hrs by crystal violate assay. In kind it is functional, cell-based. The note with it: OC2, 24 h. In a few lines:
(§3)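 OC2 cells in RPMI with 10% heat-inactivated FCS at 37 °C, 5% CO2. Plated at 1 × 10^4 per well and grown overnight. At about 70% confluence, medium replaced with compound at 0-100 µM from a DMSO stock (final DMSO <0.5%, DMSO as control) for 24 h. Cell number by crystal violet elution, expressed as percent of control. n=5.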

The subject of experiment [3] is OC2. Nature of the experiment: Activation of phospholipase A2/C in human OC2 cells assessed as increase in intracellular calcium level at 0.1 uM. In kind it is cell-based. In a few lines:
as §1
In general terms: Calcium flux is commonly read through the fluorescence of an indicator in the cells.

Experiment [4] has as its system OC2. Nature of the experiment: Activation of phospholipase A2/C in human OC2 cells assessed as increase in intracellular calcium level at 100 uM. In kind it is cell-based. Put shortly: as §1
Experiment [5] concerns OC2. Nature of the experiment: Activation of phospholipase A2/C in human OC2 cells assessed as increase in intracellular calcium level at 100 uM in presence of thapsigargin. It counts as cell-based.
The subject of experiment [6] is OC2. Nature of the experiment: Activation of phospholipase A2/C in human OC2 cells assessed as decrease in intracellular calcium release at 100 uM in presence of Calcium entry blocker La3+. In kind it is cell-based. Put shortly:
as §1

In experiment [7] the test system is OC2. Nature of the experiment: Activation of phospholipase A2/C in human OC2 cells assessed as increase in intracellular calcium level in presence of phospholipase-A2 inhibitor aristolochc acid. It counts as cell-based. In a few lines:
as §1

For experiment [8], the system named is OC2. Nature of the experiment: Activation of phospholipase A2/C in human OC2 cells assessed as increase in intracellular calcium level at 100 uM in presence of PKA inhibitor H89. In kind it is cell-based. Put shortly: as §1
Experiment [9] deals with OC2. Nature of the experiment: Activation of phospholipase A2/C in human OC2 cells assessed as increase in intracellular calcium level at 100 uM in presence of PKC inhibitor GF109203X. It counts as cell-based. Put shortly: as §1
In experiment [10] the test system is OC2. Nature of the experiment: Activation of phospholipase A2/C in human OC2 cells assessed as increase in intracellular calcium level at 100 uM pretreated with phospholipase C inhibitor […] and ATP. In kind it is cell-based.
Experiment [11] deals with OC2. The description is as §2. It counts as functional, cell-based. In a few lines:
as §3

The subject of experiment [12] is OC2. Nature of the experiment: Activation of calcium channel in human OC2 cells assessed as increase in intracellular calcium […] in presence of La3+. In kind it is cell-based. In a few lines: as §1
Experiment [13] deals with OC2. Nature of the experiment: Activation of phospholipase A2/C in human OC2 cells assessed as increase in intracellular calcium level at 100 uM in presence of protein kinase C activator PMA.

For the compound `COC(=O)C1=C(C)NC(C)=C(C(=O)OC)C1c1ccccc1[N+](=O)[O-]`, the outcome in the experiment on OC2 [1] was inactive.

With `COC(=O)C1=C(C)NC(C)=C(C(=O)OCCN(C)Cc2ccccc2)C1c1cccc([N+](=O)[O-])c1` (configuration not stated), in the experiment on OC2 [1], the outcome was inactive.

Regarding `COc1ccc(CCN(C)CCCC(C#N)(c2ccc(OC)c(OC)c2)C(C)C)cc1OC` (configuration not stated), the outcome in the experiment with OC2 [1] was inactive.

In the case of `COc1ccc([C@@H]2Sc3ccccc3N(CCN(C)C)C(=O)[C@@H]2OC(C)=O)cc1`, the result with OC2 [1] was inactive.

A word on the IC50: it is the midpoint of a concentration-inhibition curve. On to `CCCCC[C@H](O)CC(=O)CCc1ccc(O)c(OC)c1` [GINGEROL], for which the IC50 in [2] was 74.2 µM.

On to `CCCCC/C=C/C(=O)CCc1ccc(O)c(OC)c1` [SHOGAOL], for which the outcome in the experiment on OC2 [3], with OC2 [5], in the experiment with OC2 [6], in the experiment on OC2 [7], with OC2 [10] and with OC2 [12] was inactive. In addition, the Activity in the experiment with OC2 [4] is 68%; in the experiment with OC2 [11], “Dose-dependent effect”. The outcome in the experiment with OC2 [8], in the experiment on OC2 [9] and with OC2 [13] was Active. Further, in experiment [2], the IC50 is 15.6 µM.
